Data as given in ChEMBL document CHEMBL1127645, “Synthesis, structure-activity relationships, and pharmacological evaluation of a series of fluorinated 3-benzyl-5-indolecarboxamides: identification of 4-[[5-[((2R)-2-methyl-4,4,4-trifluorobutyl)carbamoyl]-1-methyl indol- 3-yl]methyl]-3-methoxy-N-[(2-methylphenyl)sulfonyl]benzamide, a potent, …” (J Med Chem, 1994).

Tests used:
[1] = target: T1, Cysteinyl leukotriene receptor 1 (Cavia porcellus) (UniProt Q2NNR5); assay: Binding constant in guinea pig tracheal spirals with LTE4; format: tissue-based; details: Trachea
T1 sequence (whole entry): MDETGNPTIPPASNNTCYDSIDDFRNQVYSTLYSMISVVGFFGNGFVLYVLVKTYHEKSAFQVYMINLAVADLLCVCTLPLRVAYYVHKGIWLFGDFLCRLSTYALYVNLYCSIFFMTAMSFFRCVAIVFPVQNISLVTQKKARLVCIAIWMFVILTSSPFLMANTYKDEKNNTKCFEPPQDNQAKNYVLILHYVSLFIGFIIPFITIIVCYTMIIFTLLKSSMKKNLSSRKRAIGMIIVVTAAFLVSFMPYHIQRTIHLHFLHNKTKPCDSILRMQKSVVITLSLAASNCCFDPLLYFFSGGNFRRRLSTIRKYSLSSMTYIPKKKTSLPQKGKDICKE
Outline: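 Guinea pig tracheal spirals contracted with LTE4 as agonist. Antagonist KB derived from concentration-response curves and reported as -log(KB) (pKB); n = number of concentration-response curves.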

[2] = target: T1, Cysteinyl leukotriene receptor 1 (Cavia porcellus); assay: Effective dose for the inhibition of percent protection from LTD4-induced dyspnea in a conscious guinea pig administered through oral route; format: functional
Outline: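 Conscious guinea pig dyspnea model with LTD4 challenge; percent protection from dyspnea plotted against dose (oral or intravenous). ED50 obtained by regression using at least three doses from the linear portion of the dose-response curve; SEM for percent protection was generally ≤25% at each dose.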

[3] = test system: Cysteinyl leukotriene receptor (Cavia porcellus); assay: Inhibition of percent protection from LTD4-induced dyspnea in a conscious guinea pig administered intravenously
[4] = target: T2, Cysteinyl leukotriene receptor 1 (Cavia porcellus, UniProt Q2NNR5); assay: Inhibition constant for displacement of [3H]LTD4 on guinea pig lung parenchymal membranes; format: tissue-based, Lung parenchyma
T2 sequence (Q2NNR5 whole entry): T1 sequence (whole entry)
Outline: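 Guinea pig lung parenchymal membranes; competitive displacement of [3H]LTD4. Ki taken as mean of two experiments, each run in duplicate on separate membrane batches.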

[5] = Partition coefficient (logP); details: octanol/water
Cavia porcellus [6] = assay: ED50 (p.o.) / ED50 (i.v.) ratio of the compound; format: functional
Outline: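 Ratio of oral ED50 to intravenous ED50 from the conscious guinea pig LTD4-induced dyspnea model, used as an index of oral bioavailability.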

Cavia porcellus [7] = assay: Percent inhibition of protection from LTD4-induced dyspnea in a conscious guinea pig administered through oral route at a dose of 3 umol/kg; format: functional

Row | SMILES | pKB [1] | Ki [4] [nM] | logP [5] | further results
1 | CCC(CC)CNC(=O)c1ccc2c(c1)c(Cc1ccc(C(=O)NS(=O)(=O)c3ccccc3C)cc1OC)cn2C | 8 | 4.7 | – | ED50 [2]: 14.7 µmol/kg; ED50 [3]: 1.09 µmol/kg
2 | CCC(CNC(=O)c1ccc2c(c1)c(Cc1ccc(C(=O)NS(=O)(=O)c3ccccc3C)cc1OC)cn2C)CC(F)(F)F (centres undefined) | 9.6 | 5.3 | 6.45 | ED50 [2]: 2.64 µmol/kg; ED50 [3]: 0.047 µmol/kg; Ratio (Cavia porcellus [6]): 56
3 | CCC(CC)CNC(=O)c1ccc2c(c1)c(Cc1ccc(C(=O)O)cc1OC)cn2C | – | – | 5.42 | –
4 | COc1cc(C(=O)NS(=O)(=O)c2ccccc2Cl)ccc1Cn1cc(C)c2ccc(C(=O)NCC(C)CC(F)(F)F)cc21 (centres undefined) | – | 4.9 | – | –
5 | COc1cc(C(=O)NS(=O)(=O)c2ccccc2C)ccc1Cc1cn(C)c2ccc(C(=O)NCCC(C(F)(F)F)C(F)(F)F)cc12 | 9.3 | 1.2 | – | inhibition in vivo at 3 µmol/kg (Cavia porcellus [7]): 19%
6 | CCCCC(CNC(=O)c1ccc2c(c1)c(Cc1ccc(C(=O)NS(=O)(=O)c3ccccc3C)cc1OC)cn2C)C(F)(F)F (centres undefined) | 8.8 | 5 | – | –
7 | COc1cc(C(=O)O)ccc1Cc1cn(C)c2ccc(C(=O)NCC(C)CC(F)(F)F)cc12 (centres undefined) | – | – | 5.12 | –
8 | CCC(C)CNC(=O)c1ccc2c(c1)c(Cc1ccc(C(=O)O)cc1OC)cn2C (centres undefined) | – | – | 4.86 | –
9 | CCCn1cc(Cc2ccc(C(=O)NS(=O)(=O)c3ccccc3C)cc2OC)c2cc(C(=O)NCC(C)CC(F)(F)F)ccc21 (centres undefined) | – | 1.7 | – | –

Further compounds by falling Ki [4], results first:

Row | pKB [1] | Ki [4] [nM] | logP [5] | SMILES | further results
10 | – | 7.3 | 6.3 | COc1cc(C(=O)NS(=O)(=O)c2ccccc2C)ccc1Cc1cn(C)c2ccc(C(=O)NCCC(C)C(F)(F)F)cc12 (centres undefined) | –
11 | – | 3.8 | – | C=C(CNC(=O)c1ccc2c(c1)c(Cc1ccc(C(=O)NS(=O)(=O)c3ccccc3C)cc1OC)cn2C)CC(F)(F)F | –
12 | 8.4 | 3.2 | – | COc1cc(C(=O)NS(=O)(=O)c2ccccc2C)ccc1Cc1cn(C)c2ccc(C(=O)NCC3CCCC3)cc12 | ED50 [2]: 19.2 µmol/kg; ED50 [3]: 0.69 µmol/kg; Ratio (Cavia porcellus [6]): 28
13 | 8.9 | 2.2 | – | COc1cc(C(=O)NS(=O)(=O)c2ccccc2C)ccc1Cc1cn(C)c2ccc(C(=O)NCC(C)(C)CC(F)(F)F)cc12 | –
14 | – | 2.1 | – | COc1cc(C(=O)NS(=O)(=O)c2ccccc2C)ccc1Cc1cn(C)c2ccc(C(=O)NC/C(C)=C\C(F)(F)F)cc12 | –
15 | 9.6 | 0.44 | – | COc1cc(C(=O)NS(=O)(=O)c2ccccc2C)ccc1Cn1cc(C)c2ccc(C(=O)NCC(C)CC(F)(F)F)cc21 (centres undefined) | ED50 [2]: 2.29 µmol/kg
